From ChEMBL document CHEMBL4715734, “Discovery of the Potent and Selective M1 PAM-Agonist N-[(3R,4S)-3-Hydroxytetrahydro-2H-pyran-4-yl]-5-methyl-4-[4-(1,3-thiazol-4-yl)benzyl]pyridine-2-carboxamide (PF-06767832): Evaluation of Efficacy and Cholinergic Side Effects” (J Med Chem, 2016)
Where a chain is given by its changes, count along the chain named. In brackets after ≈: the same amount, converted by molar mass.

Tests used:
[1] = Toxicity in male Beagle dog assessed as effect on cardiac contractility at 3 mg/kg, po administered as single dose observed upto 9 hrs post last dose by telemetry; assay type: organism-based, Canis lupus familiaris; conditions: in vivo
Method in brief: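 Crossover telemetry study in dogs at three oral doses (0.3, 1 and 3 mg/kg), N=4. Endpoints were blood pressure, maximum systolic left ventricular pressure, LV +dP/dt max, activity, heart rate, and RR, QT and QTc intervals, followed up to 9 h post dose.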

[2] = Toxicity in dog assessed as side-to-side head movements at 45 mg/kg, po using spray-dried dispersion formulation measured after 45 mins; assay type: organism-based, Canis lupus familiaris; conditions: in vivo, 0.75 h
[3] = Toxicity in dog assessed as emesis at 15 mg/kg, po using spray-dried dispersion formulation; assay type: organism-based, Canis lupus familiaris; conditions: in vivo
Method in brief: (§1)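 Dogs received single escalating oral doses as a spray-dried dispersion (10% drug loading with HPMCAS-M). The dispersion was suspended in 0.5 wt% methylcellulose/0.5 wt% HPMCAS in 20 mM tris buffer, pH 7.4. One dog per sex per dose was used, and clinical signs were recorded.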

[4] = Toxicity in dog assessed as emesis at 5 mg/kg, po using spray-dried dispersion formulation; assay type: organism-based, Canis lupus familiaris; conditions: in vivo; method in brief: as §1
[5] = fAUC (0 to 24 hrs) in rat at 30 mg/kg, po administered for 14 days; assay type: ADME, organism-based; conditions: in vivo, 336 h, time 14 day
Method in brief: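 2-week repeat oral dosing in rats, 0.5% methylcellulose formulation; N=4/sex/dose; doses 3, 10, 30 (males)/15 (females) mg/kg; unbound exposures reported per dose and sex.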

[6] = Unbound brain concentration in […] in Sprague-Dawley rat model at 3.2 mg/kg, sc measured after 1.67 hrs; assay type: ADME, organism-based; conditions: in vivo
Method in brief: (§2)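 Randomly selected animals (N=2/dose) at the end of the rat PPI study, T = 1.67 h. Dosed subcutaneously as a suspension in 0.5% methylcellulose in water. Plasma and brain concentrations were averaged.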

[7] = Unbound plasma concentration in […] in Sprague-Dawley rat model at 1 mg/kg, sc measured after 1.67 hrs; assay type: ADME, organism-based; conditions: in vivo; method in brief: as §2
[8] = Unbound brain concentration in amphetamine-induced C57BL/6J mouse model of hyperlocomotion at 3.2 mg/kg, sc measured after 1 hr; assay type: ADME, organism-based; conditions: in vivo
Method in brief: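 Satellite PK animals from the mouse aLMA study, N=2/dose. Dosed subcutaneously with a solution in 5/15/80 DMSO/Solutol/water. Plasma and brain were sampled at T = 1 h.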

[9] = Unbound plasma concentration in CD-1 mouse at 10 mg/kg, sc measured after 2 hrs by LC-MS/MS analysis; assay type: ADME, organism-based; conditions: in vivo
[10] = biological target: T1, Muscarinic acetylcholine receptor M1 (Rattus norvegicus) (UniProt P08482); assay: Positive allosteric modulation of muscarinic M1 receptor in Sprague-Dawley rat hippocampal slice assessed as increase in carbachol-induced CA1 spiked rates by electrophysiological analysis; conditions: filed as positive allosteric modulator
T1 sequence (whole entry): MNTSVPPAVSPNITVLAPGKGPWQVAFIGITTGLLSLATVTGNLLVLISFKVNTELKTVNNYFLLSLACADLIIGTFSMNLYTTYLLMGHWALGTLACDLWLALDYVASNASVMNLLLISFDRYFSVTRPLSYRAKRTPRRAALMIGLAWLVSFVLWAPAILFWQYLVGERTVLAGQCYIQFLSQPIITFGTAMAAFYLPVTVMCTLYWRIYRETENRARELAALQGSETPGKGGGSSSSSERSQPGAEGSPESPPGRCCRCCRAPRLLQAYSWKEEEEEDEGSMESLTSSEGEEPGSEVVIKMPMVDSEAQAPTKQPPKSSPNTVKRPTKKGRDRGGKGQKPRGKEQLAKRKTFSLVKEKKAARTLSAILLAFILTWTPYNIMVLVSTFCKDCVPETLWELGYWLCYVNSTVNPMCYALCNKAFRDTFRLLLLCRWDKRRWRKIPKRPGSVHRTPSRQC

[11] = biological target: T2, Muscarinic acetylcholine receptor M1 (Homo sapiens, UniProt P11229); assay: Partial agonist activity at muscarinic M1 receptor (unknown origin) assessed as recruitment of beta-arrestin by Path Hunter assay; assay type: cell-based, CHO
T2 sequence (P11229 whole entry): T1 sequence (whole entry) with V5A, S254T, S309P, K320R, G337A, V413I

[12] = Ratio of fAUC in monkey brain to plasma; assay type: ADME, cell-free, Macaca mulatta; conditions: rhesus monkey, brain and plasma; read-out: Ratio AUC
[13] = Half life in dog at 0.5 mg/kg, po or 0.1 mg/kg, iv; assay type: ADME, organism-based, Canis lupus familiaris; conditions: in vivo
[14] = Aqueous solubility of compound at pH 6.5; assay type: physicochemical; conditions: buffer
[15] = Toxicity in dog at 1 mg/kg, po using spray-dried dispersion formulation; assay type: organism-based, Canis lupus familiaris; conditions: in vivo
[16] = Toxicity in male rat assessed as increase in food intake at 30 mg/kg, po administered for 14 days; conditions: in vivo, 336 h
[17] = biological target: T3, Muscarinic acetylcholine receptor M5 (Homo sapiens, UniProt P08912); assay: Positive allosteric modulation of human recombinant muscarinic M5 receptor stably expressed in CHO cells assessed as increase in Ach-induced accumulation of intracellular calcium level upto 10 uM incubated for 10 mins followed by addition of Ach at EC20 concentration by Fluo-8AM dye based FLIPR TETRA method
T3 sequence (P08912 whole entry): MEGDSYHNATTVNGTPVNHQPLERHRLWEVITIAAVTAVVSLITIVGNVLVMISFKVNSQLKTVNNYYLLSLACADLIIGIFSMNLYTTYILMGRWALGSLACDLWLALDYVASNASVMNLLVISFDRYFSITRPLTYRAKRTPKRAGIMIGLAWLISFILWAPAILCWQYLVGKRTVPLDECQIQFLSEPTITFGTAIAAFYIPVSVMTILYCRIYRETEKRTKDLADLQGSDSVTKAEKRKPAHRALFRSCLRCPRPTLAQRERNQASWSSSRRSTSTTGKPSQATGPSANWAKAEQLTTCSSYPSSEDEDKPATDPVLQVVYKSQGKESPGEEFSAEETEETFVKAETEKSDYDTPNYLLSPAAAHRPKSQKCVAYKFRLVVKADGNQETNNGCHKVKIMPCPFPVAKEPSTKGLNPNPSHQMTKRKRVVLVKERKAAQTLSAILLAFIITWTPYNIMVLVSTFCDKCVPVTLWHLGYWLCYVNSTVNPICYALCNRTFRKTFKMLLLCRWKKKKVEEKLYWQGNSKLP

fAUC [5]: 13.211 µM·h
Drug uptake(free) [6]: 44.4 nM
Cp(f) [7]: 45.6 nM
Drug uptake(free) [8]: 85.2 nM
Cp(f) [9]: 574 nM
Activity [10]: Dose-dependent effect
EC50 [11]: 3.9 µM
Kp uu [12]: 0.51
half-life [13]: 5.17 h
solubility [14]: 2.7 µg/mL (≈ 6.59 µM)
Activity [17]: Not Active
Compound: Cc1cnc(C(=O)N[C@H]2CCOC[C@@H]2O)cc1Cc1ccc(-c2cscn2)cc1
Activity [1]: Toxic
Activity [2]: Toxic
Activity [3]: Toxic
Activity [4]: Toxic
Activity [15]: Non-Toxic
Activity [16]: Non-Toxic
